Results as given in ChEMBL document CHEMBL3286229 (J Med Chem, 2014).
The source made the active and inactive calls. No cut-off for these calls is given here.

Tests used:
[1] = biological target: T1, GABA-A receptor; alpha-1/beta-2/gamma-2 (Homo sapiens, UniProt P14867+P18507+P47870); assay: Modulation of GABAA alpha1beta2gamma2S receptor (unknown origin) expressed in Xenopus laevis oocytes assessed as potentiation of GABA-induced chloride ion current at holding potential -70 mV by two-microelectrode voltage clamp assay; type: cell-based
T1 sequence (P14867 whole entry): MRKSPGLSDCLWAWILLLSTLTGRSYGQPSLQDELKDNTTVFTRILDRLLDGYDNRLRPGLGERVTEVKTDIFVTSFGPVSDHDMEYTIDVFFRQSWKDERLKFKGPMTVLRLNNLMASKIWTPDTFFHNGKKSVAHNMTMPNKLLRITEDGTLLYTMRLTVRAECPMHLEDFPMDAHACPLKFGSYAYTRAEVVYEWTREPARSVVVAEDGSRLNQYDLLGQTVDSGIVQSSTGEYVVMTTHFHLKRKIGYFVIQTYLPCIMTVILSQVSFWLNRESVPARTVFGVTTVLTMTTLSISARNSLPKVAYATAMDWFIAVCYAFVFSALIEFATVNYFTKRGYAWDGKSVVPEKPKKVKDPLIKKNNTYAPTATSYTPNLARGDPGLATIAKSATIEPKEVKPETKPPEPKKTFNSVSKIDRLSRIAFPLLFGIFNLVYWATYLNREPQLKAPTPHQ
T1 sequence (P47870 whole entry): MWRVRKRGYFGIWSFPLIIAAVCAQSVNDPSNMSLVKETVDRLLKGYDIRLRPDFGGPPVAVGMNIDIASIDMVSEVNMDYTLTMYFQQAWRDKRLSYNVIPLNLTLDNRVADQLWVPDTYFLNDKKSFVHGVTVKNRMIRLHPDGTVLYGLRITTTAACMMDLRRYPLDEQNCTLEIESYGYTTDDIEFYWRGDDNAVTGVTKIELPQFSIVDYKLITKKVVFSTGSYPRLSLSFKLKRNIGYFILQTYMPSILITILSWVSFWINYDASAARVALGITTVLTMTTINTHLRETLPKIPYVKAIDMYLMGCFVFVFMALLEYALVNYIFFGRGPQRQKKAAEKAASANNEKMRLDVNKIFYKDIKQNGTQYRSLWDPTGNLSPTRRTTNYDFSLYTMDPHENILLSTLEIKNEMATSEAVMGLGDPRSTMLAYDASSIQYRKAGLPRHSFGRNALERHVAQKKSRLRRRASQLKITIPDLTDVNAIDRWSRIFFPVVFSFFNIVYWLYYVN
T1 sequence (P18507 whole entry): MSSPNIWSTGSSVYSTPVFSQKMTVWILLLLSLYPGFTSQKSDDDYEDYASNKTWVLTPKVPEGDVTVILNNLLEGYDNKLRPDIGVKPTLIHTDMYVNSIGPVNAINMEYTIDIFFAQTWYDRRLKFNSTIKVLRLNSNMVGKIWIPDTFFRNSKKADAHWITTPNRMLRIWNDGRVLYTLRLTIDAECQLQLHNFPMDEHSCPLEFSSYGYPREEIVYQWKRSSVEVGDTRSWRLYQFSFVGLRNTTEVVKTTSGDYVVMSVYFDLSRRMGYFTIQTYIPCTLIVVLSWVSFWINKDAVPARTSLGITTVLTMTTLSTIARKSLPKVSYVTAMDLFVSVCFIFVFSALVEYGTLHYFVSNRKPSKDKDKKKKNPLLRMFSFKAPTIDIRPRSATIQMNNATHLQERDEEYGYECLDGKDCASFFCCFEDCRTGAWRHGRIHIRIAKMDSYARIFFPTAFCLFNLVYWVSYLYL
Method in brief: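 Stage V–VI oocytes injected with α1, β2 and γ2S cRNAs mixed 1:1:10 and kept at 18 °C in modified ND96 (pH 7.4). Two-microelectrode voltage clamp at room temperature, holding potential −70 mV, electrodes with 2 M KCl. Compounds co-applied by fast perfusion with GABA at EC3–7. Washout lasted 1.5 min below 10 μM and 30 min at ≥10 μM. Oocytes with currents >3 μA discarded.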

[2] = biological target: Transient receptor potential cation channel subfamily V member 1 (Homo sapiens) (UniProt Q8NER1); assay: Activation of TRPV1 (unknown origin) expressed in Xenopus oocytes up to 100 uM; type: cell-based
Chain of Transient receptor potential cation channel subfamily V member 1 (Homo sapiens) (Q8NER1 whole entry): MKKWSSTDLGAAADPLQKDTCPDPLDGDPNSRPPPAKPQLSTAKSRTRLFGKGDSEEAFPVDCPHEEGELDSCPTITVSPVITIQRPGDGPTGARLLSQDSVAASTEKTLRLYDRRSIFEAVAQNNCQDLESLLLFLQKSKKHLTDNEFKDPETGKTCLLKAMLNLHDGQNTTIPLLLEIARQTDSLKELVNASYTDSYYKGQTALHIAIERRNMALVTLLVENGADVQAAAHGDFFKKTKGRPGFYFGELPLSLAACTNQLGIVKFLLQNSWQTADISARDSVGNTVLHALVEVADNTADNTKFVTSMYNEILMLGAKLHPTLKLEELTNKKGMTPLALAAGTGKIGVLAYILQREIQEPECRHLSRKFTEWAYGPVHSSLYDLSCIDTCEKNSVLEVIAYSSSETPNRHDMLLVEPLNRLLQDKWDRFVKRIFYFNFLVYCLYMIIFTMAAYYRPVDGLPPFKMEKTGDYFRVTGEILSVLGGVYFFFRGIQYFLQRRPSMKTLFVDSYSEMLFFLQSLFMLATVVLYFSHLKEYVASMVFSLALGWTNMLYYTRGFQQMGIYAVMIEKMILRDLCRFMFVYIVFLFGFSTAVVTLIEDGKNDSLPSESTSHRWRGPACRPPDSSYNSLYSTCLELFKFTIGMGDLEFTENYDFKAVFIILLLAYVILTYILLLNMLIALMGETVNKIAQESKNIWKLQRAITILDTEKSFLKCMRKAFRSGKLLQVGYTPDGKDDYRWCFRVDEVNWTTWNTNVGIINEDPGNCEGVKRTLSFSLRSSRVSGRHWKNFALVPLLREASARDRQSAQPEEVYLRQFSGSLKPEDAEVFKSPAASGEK

Mus musculus [3] = assay: Sedative effect in ip dosed C57BL/6N mouse assessed as reduction in locomotor activity by open field test; type: organism-based; conditions: in vivo
Method in brief: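 Male C57BL/6N mice, 3–6 months old, dosed ip 30 min before testing. Vehicle was 0.9% NaCl with 10% DMSO and 3% Tween 80; doses in mg/kg. Ambulation recorded over 10 min in a 50 × 50 cm box fitted with infrared rearing detection.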

Mus musculus [4] = assay: Anxiolysis activity in ip dosed C57BL/6N mouse assessed as time spent on open arms by elevated plus maze test; type: functional, organism-based
Method in brief: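 Male C57BL/6N mice, 3–6 months old, given ip injections 30 min before testing. Vehicle was 0.9% NaCl with 10% DMSO and 3% Tween 80; doses in mg/kg, with saline controls. 5 min on an elevated plus maze (arms 50 × 5 cm, 1 m high, 180 Lux), starting in the centre facing an open arm. Time on open arms scored automatically by video.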

Activity [2] | SMILES | EC50 [1] | Activity (Mus musculus [3]) | Activity (Mus musculus [4])
 | O=C(/C=C/C=C/c1ccc2c(c1)OCO2)N1CCCCC1 [PIPERINE] | 52.4 µM |  | 
inactive | CCCCN(CCCC)C(=O)/C=C/C=C/c1ccc2c(c1)OCO2 |  | Toxic | 
inactive | CCCN(CCC)C(=O)/C=C/C=C/c1ccc2c(c1)OCO2 |  | Toxic | Dose-dependent effect
